Results reported in ChEMBL document CHEMBL1147080, “Inhibition of hepatitis C virus replication by peroxidation of arachidonate and restoration by vitamin E” (Proc Natl Acad Sci U S A, 2007).
pIC50: −log10 of the molar value. The source made the active and inactive calls. The calls are words filed in the database; no cut-off is given here.

Legend:
Hepatitis C virus [1] = assay: Inhibition of hepatitis C virus replication in Huh7-K2040 cells in presence of fetal calf serum assessed viral RNA level at 0.1 mM by RT-PCR relative to control; format: functional, Hepacivirus hominis; design: scale not given: the % may be the effect or the level left
Outline: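 Huh7-K2040 cells (subgenomic genotype 1b replicon) were seeded at 4 × 10^5 per 60-mm dish. From day 2 they were cultured in 10% FCS with 0.1 mM BSA-conjugated fatty acid for 72 h. HCV RNA was measured by real-time PCR with 36B4 as invariant control (comparative CT), relative to untreated FCS cells; mean ± SD, three independent experiments.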

Hepatitis C virus [2] = assay: Inhibition of hepatitis C virus replication in Huh7-K2040 cells in presence of delipidated fetal calf serum assessed viral RNA level at 0.1 mM by RT-PCR relative to control; format: functional
Outline: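 Huh7-K2040 cells seeded at 4 × 10^5 per 60-mm dish. On day 2 switched to 10% FCS or delipidated FCS with 0.1 mM BSA-conjugated fatty acids for 72 h. HCV RNA measured by real-time RT-PCR in triplicate, normalized to 36B4 by comparative CT, relative to untreated FCS control. Mean ± SD, three independent experiments.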

Hepatitis C virus [3] = assay: Increase in hepatitis C virus replication in Huh7-K2040 cells in presence of delipidated fetal calf serum medium at 0.3 uM by RT-PCR relative to control; format: functional, organism-based; conditions: Hepacivirus hominis
Outline: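 Replicon-bearing Huh7 cells (genotype 1b subgenomic HCV replicon), 4 × 10^5 cells per 60-mm dish on day 0. On day 2 they were switched to medium with 10% delipidated FCS plus 0.3 μM lipid-soluble vitamin/lipid. Harvested after 72 h. HCV RNA was measured by qRT-PCR, normalized to 36B4 by comparative CT, relative to FCS-cultured controls; mean ± SD of three independent experiments.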

Hepatitis C virus [4] = assay: Inhibition of hepatitis C virus replication in Huh7-K2040 cells in presence of delipidated fetal calf serum medium assessed as increase of malondialdehyde at 0.1 mM relative to control; format: functional, Hepacivirus hominis
Outline: (§1)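 Huh7 or Huh7-K2040 cells seeded 7 × 10^5 per 60-mm dish. On day 1 switched to 10% FCS or 10% delipidated FCS, with or without 0.1 mM BSA-conjugated arachidonate and 0.3 μM vitamin E, for 16 h. MDA measured by TBARS kit at 532 nm in homogenates of cells pooled from two dishes, normalized to cellular protein. Mean ± SD, three independent experiments.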

Hepatitis C virus [5] = assay: Inhibition of hepatitis C virus replication in Huh7-K2040 cells in presence of fetal calf serum medium by RT-PCR; format: functional, organism-based, Hepacivirus hominis
Outline: (§2)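 Huh7-K2040 replicon cells (4 × 10^5 per 60-mm dish) switched on day 2 to 10% FCS or 10% delipidated FCS with graded BSA-conjugated arachidonate for 72 h. HCV RNA measured by real-time RT-PCR against 36B4 by comparative CT, relative to cells without arachidonate in the same serum. IC50 read from dose–response. Mean ± SD, three independent experiments.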

Hepatitis C virus [6] = assay: Reversal of inhibition of hepatitis C virus replication in Huh7-K2040 cells in presence of delipidated fetal calf serum medium assessed as malondialdehyde level at 0.1 mM in presence of vitamin E; format: functional, organism-based; conditions: Hepacivirus hominis; outline: as §1
Hepatitis C virus [7] = assay: Inhibition of hepatitis C virus replication in Huh7-K2040 in presence of delipidated fetal calf serum medium assessed as increase of malondialdehyde at 0.1 mM after 12 to 24 hrs; format: functional, organism-based; conditions: Hepacivirus hominis
Outline: (§3)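 Huh7-K2040 cells (7 × 10^5 per 60-mm dish) switched on day 1 to 10% delipidated FCS with 0.1 mM BSA-conjugated arachidonate and harvested over a time course up to 72 h. MDA measured by TBARS assay at 532 nm, normalized to protein, relative to cells at time 0. Data from a representative experiment.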

Hepatitis C virus [8] = assay: Inhibition of hepatitis C virus replication in Huh7-K2040 cells in presence of delipidated fetal calf serum medium assessed as reduction in viral RNA level at 0.1 mM after 12 hrs relative to control; format: functional, Hepacivirus hominis; design: scale not given: the % may be the effect or the level left
Outline: (§4)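 Time course in Huh7-K2040 cells (7 × 10^5 per 60-mm dish) given 10% delipidated FCS plus 0.1 mM BSA-conjugated arachidonate from day 1. HCV RNA measured by TaqMan real-time RT-PCR, normalized to 36B4 by comparative CT, relative to cells at time 0. Data from a representative experiment.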

Hepatitis C virus [9] = assay: Inhibition of hepatitis C virus replication in Huh7-K2040 cells in presence of delipidated fetal calf serum medium assessed as reduction in viral RNA level at 0.1 mM after 72 hrs relative to control; format: functional, Hepacivirus hominis; design: scale not given: the % may be the effect or the level left; outline: as §4
Hepatitis C virus [10] = assay: Inhibition of hepatitis C virus replication in Huh7-K2040 cells in presence of delipidated fetal calf serum medium assessed as decrease of malonaldehyde at 0.1 mM after 72 hrs relative to control; design: scale not given: the % may be the effect or the level left
[11] = Cytotoxicity against human Huh7-K2040 cells in delipidated fetal calf serum medium; format: cell-based; conditions: huh-7
Outline: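 Huh7-K2040 replicon cells (7 × 10^5 per 60-mm dish) moved on day 1 to medium with 10% delipidated FCS and 0.1 mM BSA-conjugated arachidonate, or to 10% FCS medium. Cells harvested at set times. Growth followed as total cellular protein by BCA, relative to protein at time 0. Data from a representative experiment.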

Hepatitis C virus [12] = assay: Inhibition of hepatitis C virus replication in Huh7-K2040 cells in presence of delipidated fetal calf serum medium by RT-PCR; format: functional, organism-based, Hepacivirus hominis; outline: as §2
Hepatitis C virus [13] = assay: Inhibition of hepatitis C virus replication in Huh7-K2040 cells in presence of delipidated fetal calf serum medium assessed as increase of malondialdehyde at 0.1 mM after 48 hrs; format: functional, organism-based; conditions: Hepacivirus hominis; outline: as §3
Hepatitis C virus [14] = assay: Inhibition of hepatitis C virus replication in Huh7-K2040 cells in presence of fetal calf serum medium assessed as increase of malondialdehyde at 0.1 mM relative to control; format: functional, Hepacivirus hominis; outline: as §1
Hepatitis C virus [15] = assay: Restoration of hepatitis C virus replication in Huh7-K2040 cells in presence of delipidated fetal calf serum medium in absence of arachidonate by RT-PCR relative to control; format: functional, organism-based; conditions: Hepacivirus hominis
Outline: (§5)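 Huh7 cells carrying a genotype 1b subgenomic replicon were seeded on day 0. On day 2 they were moved to medium with 10% delipidated FCS, with or without 0.1 mM BSA-conjugated arachidonate, and given graded vitamin E. After 72 h HCV RNA was quantified by real-time PCR against 36B4 (comparative CT), relative to untreated controls kept in 10% FCS; three independent experiments.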

Hepatitis C virus [16] = assay: Increase of hepatitis C virus replication in Huh7-K2040 cells in fetal calf serum medium in presence of arachidonate by RT-PCR relative to control; format: functional, organism-based; conditions: Hepacivirus hominis
Outline: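 Replicon Huh7-K2040 cells were seeded at 4 × 10^5 per 60-mm dish. On day 2 they went into 10% FCS or 10% delipidated FCS with 0.1 mM BSA-conjugated arachidonate, ± 0.3 μM vitamin E. Cells were harvested 72 h later. HCV RNA was determined by qRT-PCR (36B4 reference, comparative CT), relative to FCS controls.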

Hepatitis C virus [17] = assay: Restoration of hepatitis C virus replication in Huh7-K2040 cells in delipidated fetal calf serum medium assessed as increase in […] 40 nM in absence of arachidonate by RT-PCR relative to control; format: functional, organism-based; conditions: Hepacivirus hominis; outline: as §5
Hepatitis C virus [18] = assay: Increase of hepatitis C virus replication in Huh7-K2040 cells in fetal calf serum medium in absence of arachidonate by RT-PCR relative to control; format: functional, organism-based; conditions: Hepacivirus hominis
Hepatitis C virus [19] = assay: Increase of hepatitis C virus replication in Huh7-K2040 cells in delipidated fetal calf serum medium in presence of arachidonate by RT-PCR relative to control; format: functional, organism-based; conditions: Hepacivirus hominis; outline: as §5
Hepatitis C virus [20] = assay: Increase of hepatitis C virus replication in Huh7-K2040 cells in delipidated fetal calf serum medium assessed as increase in […] at 40 nM in presence of arachidonate by RT-PCR relative to control; format: functional, organism-based; conditions: Hepacivirus hominis; outline: as §5

Work on `CCCCC/C=C\C/C=C\CCCCCCCC(=O)O` [LINOLEIC ACID] yielded an Activity (Hepatitis C virus [1]) of 50%.
In the case of `CCCCCCCC/C=C\CCCCCCCC(=O)O`, the Activity (Hepatitis C virus [1]; Hepacivirus hominis) was “inactive”, the Activity (Hepatitis C virus [2]; Hepacivirus hominis) was “inactive” and the Activity (Hepatitis C virus [3]) was “inactive”.
For `COC1=C(OC)C(=O)C(C/C=C(\C)CC/C=C(\C)CC/C=C(\C)CCC=C(C)C)=C(C)C1=O`, the Activity (Hepatitis C virus [3]) was “Active”.
With `CCCCC/C=C\C/C=C\C/C=C\C/C=C\CCCC(=O)O` [ARACHIDONIC ACID] the Activity (Hepatitis C virus [4]) was 48, the pIC50 (Hepatitis C virus [5]) was 4.22 and the Activity (Hepatitis C virus [1]) was 50%. For the same molecule, the Activity (Hepatitis C virus [2]) was 95%, the Activity (Hepatitis C virus [6]) was “Active” and the Activity (Hepatitis C virus [7]) was “Active”. It also gave an Activity (Hepatitis C virus [8]) of 40%, an Activity (Hepatitis C virus [9]) of over 90% and an Activity (Hepatitis C virus [10]) of over 90%. The Activity [11] was “Non-toxic”, the pIC50 (Hepatitis C virus [12]) was 5.00 and the Activity (Hepatitis C virus [13]) was “inactive”. It also gave an Activity (Hepatitis C virus [14]) of 8.
With `CC/C=C\C/C=C\C/C=C\CCCCCCCC(=O)O` [LINOLENIC ACID] the Activity (Hepatitis C virus [1]) was 50%.
In the case of `O=C1O[C@H]([C@@H](O)CO)C(O)=C1O`, the Activity (Hepatitis C virus [3]) was “inactive”.
For VITAMIN E, the Activity (Hepatitis C virus [15]) was “Active”, the Activity (Hepatitis C virus [3]) was “Active” and the Activity (Hepatitis C virus [16]) was “inactive”. The Activity (Hepatitis C virus [17]) was “Active”, the Activity (Hepatitis C virus [18]) was “inactive” and the Activity (Hepatitis C virus [19]) was 190%. For the same molecule, the Activity (Hepatitis C virus [20]) was “Active”.
